# Assay results pooled from the literature.
# Cell line: HepG2
# Observed: cell growth or viability
Compound,method,time,CC50
CN1CCN(c2cccc(-c3ccc4ncnc(Nc5ccc([N+](=O)[O-])c(C(F)(F)F)c5)c4c3)c2)CC1,MTT,48 h,34 µM
Cc1ccc(N(C)c2ccc(NC(=O)CN(C)c3cccnc3N3CCCC3=O)cc2)cc1,ATP luminescence,48 h,> 40 µM
CC(=O)OC[C@H]1O[C@@H]([S-])[C@H](OC(C)=O)[C@@H](OC(C)=O)[C@@H]1OC(C)=O.CCP(CC)CC.[Au+],ATP luminescence,72 h,9.81 µM
CCC(C)N(c1ccc(C)cc1)c1ccc(NC(=O)CN(C)c2ccccc2N2CCCC2=O)cc1 (centres unmarked),ATP luminescence,48 h,> 40 µM
FC(F)(F)c1cc(Nc2ncnc3ccc(-c4cccc(N5CCOCC5)c4)cc23)ccc1Cl,MTT,48 h,29 µM
N=C(CC(O)c1nc2ccccc2c2ccc(Br)cc12)Nc1ccc(F)cc1 (centres unmarked),neutral red,24 h,> 25 µM
CO[C@H]1/C=C/O[C@@]2(C)Oc3c(C)c(O)c4c(c3C2=O)C2=NC3(CCN(CC(C)C)CC3)NC2=C(NC(=O)/C(C)=C\C=C\[C@H](C)[C@H](O)[C@@H](C)[C@@H](O)[C@@H](C)[C@H](OC(C)=O)[C@@H]1C)C4=O,,48 h,170 µM
O=C(CNc1ccccc1N1CCCC1=O)Nc1ccc(Oc2cccc(Cl)c2)cc1,ATP luminescence,48 h,> 40 µM
CCCCCCNc1nc(NC2CCN(C)CC2)c2cc(OC)c(OC)cc2n1,ATP luminescence,72 h,2.03 µM
CN(CC(=O)Nc1ccc(N(C)c2ccc(Cl)cc2)c(Cl)c1)c1ccccc1N1CCCC1=O,ATP luminescence,48 h,> 40 µM
c1cc(-c2ccc3ncnc(Nc4ncco4)c3c2)nc(N2CCOCC2)n1,MTT,48 h,26 µM
CCCCN(c1ccc(C)cc1)c1ccc(NC(=O)CN(C)c2ccccc2N2CCCC2=O)cc1,ATP luminescence,48 h,> 40 µM
O=C1C(O)=C([C@H]2CC[C@H](c3ccc(Cl)cc3)CC2)C(=O)c2ccccc21,ATP luminescence,72 h,9.67 µM
N=C(CC(O)c1nc2cc(F)ccc2c2ccc(F)cc12)Nc1ccc(F)cc1 (centres unmarked),neutral red,24 h,19.4 µM
Clc1ccc(Nc2ncnc3ccc(-c4cccc(N5CCOCC5)c4)cc23)cc1Cl,MTT,48 h,> 40 µM
N=C(CC(O)c1nc2ccccc2c2ccc(Cl)cc12)Nc1ccc(F)cc1 (centres unmarked),neutral red,24 h,> 25 µM
Clc1ccc(Nc2ncnc3ccc(-c4cccc(N5CCOCC5)c4)cc23)cc1,MTT,48 h,18 µM
